Measurements from ChEMBL document CHEMBL3797202, “Novel Oxindole Sulfonamides and Sulfamides: EPZ031686, the First Orally Bioavailable Small Molecule SMYD3 Inhibitor” (ACS Med Chem Lett, 2016).
pKi: −log10 of the molar value.

Tests used:
[1] = biological target: T1, Histone-lysine N-methyltransferase SMYD3 (Homo sapiens, UniProt Q9H7B4); test: Non-competitive inhibition of full length N-terminal His-tagged SMYD3 (1 to 428 residues) (unknown origin) expressed in Escherichia coli using varying N-terminal GST-tagged MEKK2 substrate and fixed SAM levels preincubated for 30 mins followed by substrate addition by filter plate assay
T1 sequence (Q9H7B4 whole entry): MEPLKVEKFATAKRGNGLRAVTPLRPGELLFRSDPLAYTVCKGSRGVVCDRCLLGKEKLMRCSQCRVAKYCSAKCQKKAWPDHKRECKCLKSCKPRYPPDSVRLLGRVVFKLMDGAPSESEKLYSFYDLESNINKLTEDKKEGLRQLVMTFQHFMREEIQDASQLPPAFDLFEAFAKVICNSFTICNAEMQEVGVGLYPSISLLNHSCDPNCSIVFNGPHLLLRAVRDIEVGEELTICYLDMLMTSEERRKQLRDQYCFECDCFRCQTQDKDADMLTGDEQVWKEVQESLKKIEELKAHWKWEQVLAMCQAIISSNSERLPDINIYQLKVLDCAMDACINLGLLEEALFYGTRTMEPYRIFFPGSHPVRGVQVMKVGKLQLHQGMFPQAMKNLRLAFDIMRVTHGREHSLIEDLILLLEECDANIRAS

[2] = biological target: T1, Histone-lysine N-methyltransferase SMYD3; test: Non-competitive inhibition of full length N-terminal His-tagged SMYD3 (1 to 428 residues) (unknown origin) expressed in Escherichia coli using fixed N-terminal GST-tagged MEKK2 substrate and varying SAM levels preincubated for 30 mins followed by substrate addition by filter plate assay
[3] = Efflux ratio of apparent permeability in human Caco2 cells at 10 uM incubated for 120 mins by LC-MS/MS analysis; type: ADME, cell-based; details: Caco-2
Method in brief: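 Permeability in Caco-2 cells, measured apical-to-basolateral as P_app (×10⁻⁶ cm/s). An efflux ratio is reported as the index of active efflux. This is part of an in vitro ADME screen run before mouse PK studies.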

[4] = Volume of distribution at steady state in CD1 mouse at 1 mg/kg, iv as bolus dose measured up to 24 hrs by LC-MS/MS analysis; type: ADME, organism-based; details: in vivo, read-out: Vdss
Method in brief: (§1)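 Male CD-1 mice received a single bolus: 1 mg/kg i.v., or 5 or 50 mg/kg p.o. Values are mean ± SD, n = 3. […] Bioavailability was determined separately for each oral dose.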

[5] = Terminal half life in CD1 mouse at 1 mg/kg, iv as bolus dose by LC-MS/MS analysis; type: ADME, organism-based; details: in vivo, read-out: beta t1/2 (converted); method in brief: as §1
[6] = Terminal half life in CD1 mouse at 5 mg/kg, administered through oral gavage by LC-MS/MS analysis; type: ADME, organism-based; details: in vivo, read-out: beta t1/2 (converted); method in brief: as §1
[7] = Tmax in CD1 mouse at 50 mg/kg, administered through oral gavage by LC-MS/MS analysis; type: ADME, organism-based; details: in vivo; method in brief: as §1
[8] = Cmax in CD1 mouse at 50 mg/kg, administered through oral gavage measured up to 24 hrs by LC-MS/MS analysis; type: ADME, organism-based; parameters: dose 50 mg/kg, route oral; details: in vivo; method in brief: as §1

**Q.** With `O=C1Cc2cc(C(=O)N[C@H]3C[C@H]4CC[C@@H](C3)N4S(=O)(=O)CC3CCN(CCCC(F)(F)F)CC3)c(Cl)cc2N1` as the molecule, how does the pKi [1] read?
**A.** The pKi was 8.96.

**Q.** And the pKi [2]?
**A.** The pKi was 8.92.

**Q.** And the efflux ratio at 2 h, 10 µM [3]?
**A.** The efflux ratio at 2 h, 10 µM was 41.

**Q.** What about the Vd [4] of the same molecule?
**A.** The Vd was 2.3 L/kg.

**Q.** What about the half-life [5] of the same molecule?
**A.** Its half-life is 1.7 h.

**Q.** And the half-life [6]?
**A.** The half-life was 2.7 h.

**Q.** And the Tmax [7]?
**A.** The Tmax was 1.3 h.

**Q.** What about the Cmax [8] of the same molecule?
**A.** Its Cmax is 4690 ng/mL.
